8 compounds from ChEMBL document CHEMBL1133995, “Synthesis and P2Y receptor activity of a series of uridine dinucleoside 5'-polyphosphates” (Bioorg Med Chem Lett, 2001) can be followed below.

Structures are written as SMILES. Where only a bound is given, the exact number is not on record here.

Holding throughout (format): functional, cell-based
In assay [1] the target is T1, P2Y purinoceptor 2 (Homo sapiens, UniProt P41231). Description: Agonist activity evaluated as change in the level of cytosolic calcium in 1321N astrocytoma cells infected with a retrovirus encoding the human P2Y2 receptor.
T1 sequence (P41231 whole entry): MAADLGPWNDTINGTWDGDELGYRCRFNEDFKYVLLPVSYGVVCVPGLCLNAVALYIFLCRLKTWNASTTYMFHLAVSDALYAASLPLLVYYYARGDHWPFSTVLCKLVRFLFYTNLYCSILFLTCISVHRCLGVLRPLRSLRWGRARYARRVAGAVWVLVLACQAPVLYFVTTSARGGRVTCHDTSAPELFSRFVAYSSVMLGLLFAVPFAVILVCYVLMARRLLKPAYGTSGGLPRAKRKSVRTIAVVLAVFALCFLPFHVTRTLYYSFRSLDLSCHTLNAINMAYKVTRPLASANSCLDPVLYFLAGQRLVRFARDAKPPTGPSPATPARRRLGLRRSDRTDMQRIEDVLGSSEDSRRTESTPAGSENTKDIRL
The target in a further assay is P2Y purinoceptor 1 (Homo sapiens, UniProt P47900). Description: Agonist activity evaluated as change in the level of cytosolic calcium in 1321N astrocytoma cells infected with a retrovirus encoding the human P2Y1 receptor at 100 uM; IA is inactive.
P2Y purinoceptor 1, sequence (P47900 whole entry): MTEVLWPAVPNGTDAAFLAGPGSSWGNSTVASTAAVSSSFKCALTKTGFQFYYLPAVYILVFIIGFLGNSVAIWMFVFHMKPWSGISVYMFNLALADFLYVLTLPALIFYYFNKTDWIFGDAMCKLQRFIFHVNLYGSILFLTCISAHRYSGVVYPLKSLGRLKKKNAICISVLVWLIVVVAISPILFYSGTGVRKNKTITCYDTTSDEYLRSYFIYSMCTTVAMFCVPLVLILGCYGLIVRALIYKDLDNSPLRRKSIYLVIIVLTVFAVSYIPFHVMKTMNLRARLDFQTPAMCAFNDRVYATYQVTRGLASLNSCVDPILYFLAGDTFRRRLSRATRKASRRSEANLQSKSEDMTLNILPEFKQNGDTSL
For a further assay, the target named is P2Y purinoceptor 6 (Homo sapiens, UniProt Q15077). Description: Agonist activity evaluated as change in the level of cytosolic calcium in 1321N astrocytoma cells infected with a retrovirus encoding the human P2Y6 receptor. The procedure, abridged: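 Cells grown to confluence, then loaded with Fluo-3 AM (2.5 μM final) for 60 min at 25 °C in buffer (mM: KCl 10.0, NaCl 118, CaCl2 2.5, MgCl2 1.0, HEPES 20, glucose 10; pH 7.4). Dye washed off. Activation read as change in fluorescence intensity on FLIPR (cytosolic calcium mobilization). Agonist potency given as EC50.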
P2Y purinoceptor 6, sequence (Q15077 whole entry): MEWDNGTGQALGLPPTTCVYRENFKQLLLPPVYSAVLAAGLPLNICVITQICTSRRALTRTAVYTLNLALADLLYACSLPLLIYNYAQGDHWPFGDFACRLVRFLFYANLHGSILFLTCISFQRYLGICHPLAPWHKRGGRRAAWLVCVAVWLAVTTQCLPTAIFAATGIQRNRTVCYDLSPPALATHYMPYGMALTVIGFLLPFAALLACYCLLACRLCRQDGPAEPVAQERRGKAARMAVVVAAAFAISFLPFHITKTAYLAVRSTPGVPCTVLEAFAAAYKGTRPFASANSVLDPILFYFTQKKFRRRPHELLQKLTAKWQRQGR

Assay [2] addresses T2, P2Y purinoceptor 4 (Homo sapiens, UniProt P51582). Kind of assay: Agonist activity evaluated as change in the level of cytosolic calcium in 1321N astrocytoma cells infected with a retrovirus encoding the human P2Y4 receptor.
Assay [3] addresses T1, P2Y purinoceptor 2. Description: Agonist activity evaluated as change in the level of cytosolic calcium in 1321N astrocytoma cells infected with a retrovirus encoding the human P2Y2 receptor at 100 uM; IA is inactive.
Assay [4] has as its target T2, P2Y purinoceptor 4. Kind of assay: Agonist activity evaluated as change in the level of cytosolic calcium in 1321N astrocytoma cells infected with a retrovirus encoding the human P2Y4 receptor at 100 uM; IA is inactive.

T2 sequence (P51582 whole entry): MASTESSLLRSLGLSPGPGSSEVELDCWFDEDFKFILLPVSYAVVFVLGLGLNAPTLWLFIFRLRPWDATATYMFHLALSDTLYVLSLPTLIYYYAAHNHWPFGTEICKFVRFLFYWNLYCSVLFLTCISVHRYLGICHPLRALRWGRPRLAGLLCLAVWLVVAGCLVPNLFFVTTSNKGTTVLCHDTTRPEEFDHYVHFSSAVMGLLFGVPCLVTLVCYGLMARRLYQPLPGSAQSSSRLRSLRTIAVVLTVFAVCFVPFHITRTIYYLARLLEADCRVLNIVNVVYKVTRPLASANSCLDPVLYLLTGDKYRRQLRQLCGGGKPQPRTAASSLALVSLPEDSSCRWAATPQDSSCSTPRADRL

Turning to `O=c1ccn([C@@H]2O[C@H](COP(=O)(O)OP(=O)(O)OP(=O)(O)OC[C@@H]3O[C@H](n4ccc(=O)[nH]c4=O)[C@@H](O)[C@H]3O)[C@@H](O)[C@H]2O)c(=O)[nH]1`, the EC50 is 22 µM at P2Y purinoceptor 2 [1], “Not Active” at P2Y purinoceptor 1, 0.2 µM at P2Y purinoceptor 6 and above 100 µM at P2Y purinoceptor 4 [2].
Regarding `O=c1ccn([C@@H]2O[C@H](COP(=O)(O)OP(=O)(O)OP(=O)(O)OP(=O)(O)OC[C@@H]3O[C@H](n4ccc(=O)[nH]c4=O)[C@@H](O)[C@H]3O)[C@@H](O)[C@H]2O)c(=O)[nH]1`, the values for the EC50 result on P2Y purinoceptor 1, at P2Y purinoceptor 6 and at P2Y purinoceptor 4 [2] were “Not Active”, 20 µM and 0.4 µM, respectively.
Take `O=c1ccn([C@@H]2O[C@H](COP(=O)(O)OP(=O)(O)OP(=O)(O)OP(=O)(O)OP(=O)(O)OP(=O)(O)OP(=O)(O)OC[C@@H]3O[C@H](n4ccc(=O)[nH]c4=O)[C@@H](O)[C@H]3O)[C@@H](O)[C@H]2O)c(=O)[nH]1`: the EC50 at P2Y purinoceptor 2 [1] is 8.4 µM; at P2Y purinoceptor 1, “Not Active”; at P2Y purinoceptor 6, above 100 µM; at P2Y purinoceptor 4 [2], above 30 µM.
Regarding `O=c1ccn([C@@H]2O[C@H](COP(=O)(O)OP(=O)(O)OP(=O)(O)OP(=O)(O)OP(=O)(O)OC[C@@H]3O[C@H](n4ccc(=O)[nH]c4=O)[C@@H](O)[C@H]3O)[C@@H](O)[C@H]2O)c(=O)[nH]1`, the EC50 on P2Y purinoceptor 2 [1] is 5.6 µM; on P2Y purinoceptor 1 it was “Not Active”; at P2Y purinoceptor 6 it was above 30 µM; on P2Y purinoceptor 4 [2], above 20 µM.
For `O=c1ccn([C@@H]2O[C@H](COP(=O)(O)OP(=O)(O)OP(=O)(O)OP(=O)(O)OP(=O)(O)OP(=O)(O)OC[C@@H]3O[C@H](n4ccc(=O)[nH]c4=O)[C@@H](O)[C@H]3O)[C@@H](O)[C@H]2O)c(=O)[nH]1`, in that order: 9.8 µM, “Not Active”, above 30 µM and above 30 µM.
On to `O=c1ccn([C@@H]2O[C@H](COP(=O)(O)OP(=O)(O)OC[C@@H]3O[C@H](n4ccc(=O)[nH]c4=O)[C@@H](O)[C@H]3O)[C@@H](O)[C@H]2O)c(=O)[nH]1`, for which the EC50 entry was “Not Active” at P2Y purinoceptor 2 [3], “Not Active” at P2Y purinoceptor 1, “Not Active” on P2Y purinoceptor 4 [4] and above 30 µM on P2Y purinoceptor 6.
As to `O=c1ccn([C@@H]2O[C@H](COP(=O)(O)OP(=O)(O)OP(=O)(O)O)[C@@H](O)[C@H]2O)c(=O)[nH]1` [URIDINE TRIPHOSPHATE], the EC50 on P2Y purinoceptor 2 [1] is 0.03 µM; on P2Y purinoceptor 1 it was “Not Active”; at P2Y purinoceptor 6, above 10 µM; at P2Y purinoceptor 4 [2] it was 0.1 µM.
In the case of `O=c1ccn([C@@H]2O[C@H](COP(=O)(O)OP(=O)(O)O)[C@@H](O)[C@H]2O)c(=O)[nH]1` [URIDINE_DIPHOSPHATE], the EC50 was above 10 µM at P2Y purinoceptor 2 [1], “Not Active” on P2Y purinoceptor 1, “Not Active” on P2Y purinoceptor 4 [4] and 0.1 µM at P2Y purinoceptor 6.
